Results: ChEMBL document CHEMBL1123757, “Selective thromboxane synthetase inhibitors and antihypertensive agents. New derivatives of 4-hydrazino-5H-pyridazino[4,5-b]indole, 4-hydrazinopyridazino[4,5-a]indole, and related compounds” (J Med Chem, 1987)

Tests used:
Rattus norvegicus [1] = test: Antihypertensive activity in spontaneously hypertensive rats (SHR) measured by percentage fall in cardiac rhythm (CR) at 5 mg/kg administered intraperitoneally at 24 h; No significance; type: functional, organism-based; parameters: dose 5 mg/kg; settings: Heart
Procedure, shortened: (§1)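 Conscious SHR (Okamoto strain), 8 weeks old, male and female, 300–350 g, systolic BP ≥190 mmHg, CR 400–650 beats/min. Given ip or po at 2.5 mL/kg in normal saline or saline with 0.2% (carboxymethyl)cellulose and 1.0% Tween 80. Tail AP and CR recorded by mechanical transduction at 1, 3, 5 and 24 h, five animals per dose. Effect expressed as % fall versus control.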

Rattus norvegicus [2] = test: Antihypertensive activity in spontaneously hypertensive rats (SHR) measured by percentage fall in arterial pressure (AP) at 1 mg/kg administered intraperitoneally at 24 h; No significance; type: functional, organism-based; parameters: dose 1 mg/kg; settings: Artery
Procedure, shortened: (§2)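 Unanesthetized Okamoto-strain SHR, male and female, 8 weeks old, 300–350 g, systolic pressure ≥190 mmHg, heart rate 400–650 beats/min; five animals per dose. Given ip at 2.5 mL/kg, dissolved or suspended in normal saline or saline with 0.2% (carboxymethyl)cellulose and 1.0% Tween 80. Tail AP and CR recorded by mechanical transduction at set times; reported as percentage fall from control.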

Rattus norvegicus [3] = test: Antihypertensive activity in spontaneously hypertensive rats (SHR) measured by percentage fall in cardiac rhythm (CR) at 5 mg/kg administered intraperitoneally at 3 h;No significance; type: functional, organism-based; parameters: dose 5 mg/kg; settings: Heart; procedure, shortened: as §1
Rattus norvegicus [4] = test: Antihypertensive activity in spontaneously hypertensive rats (SHR) measured by percentage fall in cardiac rhythm (CR) at 25 mg/kg administered perorally at 3 h;No significance; type: functional, organism-based; parameters: dose 25 mg/kg; settings: Heart; procedure, shortened: as §1
Rattus norvegicus [5] = test: Antihypertensive activity in spontaneously hypertensive rats (SHR) measured by percentage fall in arterial pressure (AP) at 25 mg/kg administered perorally at 24 h; No significance; type: functional, organism-based; parameters: dose 25 mg/kg; settings: Artery
Procedure, shortened: (§3)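 Oral dosing at 2.5 mL/kg to unanesthetized male and female Okamoto-strain SHR (8 weeks old, 300–350 g, systolic pressure ≥190 mmHg, heart rate 400–650 beats/min), five per dose. Vehicle was normal saline or saline with 0.2% (carboxymethyl)cellulose and 1.0% Tween 80. AP measured on the tail by mechanical transduction at set times; expressed as percentage fall from control.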

Rattus norvegicus [6] = test: Antihypertensive activity in spontaneously hypertensive rats (SHR) measured by percentage fall in cardiac rhythm (CR) at 25 mg/kg administered perorally at 24 h; No significance; type: functional, organism-based; parameters: dose 25 mg/kg; settings: Heart; procedure, shortened: as §1
Rattus norvegicus [7] = test: Antihypertensive activity in spontaneously hypertensive rats (SHR) measured by percentage fall in cardiac rhythm (CR) at 5 mg/kg administered perorally at 3 h;No significance; type: functional, organism-based; parameters: dose 5 mg/kg; settings: Heart; procedure, shortened: as §1
Rattus norvegicus [8] = test: Antihypertensive activity in spontaneously hypertensive rats (SHR) measured by percentage fall in arterial pressure (AP) at 5 mg/kg administered perorally at 24 h; No significance; type: functional, organism-based; parameters: dose 5 mg/kg; settings: Artery; procedure, shortened: as §3
Rattus norvegicus [9] = test: Antihypertensive activity in spontaneously hypertensive rats (SHR) measured by percentage fall in arterial pressure (AP) at 25 mg/kg administered perorally at 5 h; No significance; type: functional, organism-based; parameters: dose 25 mg/kg; settings: Artery; procedure, shortened: as §3
Rattus norvegicus [10] = test: Antihypertensive activity in spontaneously hypertensive rats (SHR) measured by percentage fall in cardiac rhythm (CR) at 5 mg/kg administered perorally at 24 h; No significance; type: functional, organism-based; parameters: dose 5 mg/kg; settings: Heart; procedure, shortened: as §1
Rattus norvegicus [11] = test: Antihypertensive activity in spontaneously hypertensive rats (SHR) measured by percentage fall in cardiac rhythm (CR) at 25 mg/kg administered intraperitoneally at 24 h;No significance; type: functional, organism-based; parameters: dose 25 mg/kg; settings: Heart; procedure, shortened: as §2
Rattus norvegicus [12] = test: Antihypertensive activity in spontaneously hypertensive rats (SHR) measured by percentage fall in arterial pressure (AP) at 1 mg/kg administered intraperitoneally at 5 h; No significance; type: functional, organism-based; parameters: dose 1 mg/kg; settings: Artery; procedure, shortened: as §2
Rattus norvegicus [13] = test: Percent fall in systolic blood pressure, directly measured on carotid (iv on the jugular vein) of spontaneously hypertensive rats at 1 mg/kg after 180 minutes; No significance; type: functional, organism-based; parameters: dose 1 mg/kg; settings: Artery
Procedure, shortened: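 Anesthetized (sodium pentobarbital, 70 mg/kg) male and female Okamoto SHR, 8 weeks old, 300–350 g. Given iv into the jugular vein in normal saline. Arterial pressure and cardiac rhythm are recorded directly from the carotid by polygraph at set times after dosing. Each is expressed as percent change from the pre-dose control value.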

Rattus norvegicus [14] = test: Antihypertensive activity in spontaneously hypertensive rats (SHR) measured by percentage fall in arterial pressure (AP) at 5 mg/kg administered perorally at 5 h; No significance; type: functional, organism-based; parameters: dose 5 mg/kg; settings: Artery; procedure, shortened: as §3
Rattus norvegicus [15] = test: Antihypertensive activity in spontaneously hypertensive rats (SHR) measured by percentage fall in cardiac rhythm (CR) at 5 mg/kg administered perorally at 5 h; No significance; type: functional, organism-based; parameters: dose 5 mg/kg; settings: Heart; procedure, shortened: as §1
Homo sapiens [16] = organism: Homo sapiens; test: In vitro inhibition of platelet aggregation induced by DD (PRP incubated for 5 minutes at 37 degree C) at 10e-5 M;No significance; type: functional
Procedure, shortened: (§4)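 Human venous blood anticoagulated with 3.8% sodium citrate (1:9). PRP from centrifugation at 800 rpm for 10 min at room temperature. Count adjusted with PPP to […]. Compound in saline with 10% ethylene glycol is added to PRP and incubated at 37 °C before the agonist. Agonists: ADP 2×10^-5 M, AA 0.6 mM, PGH2 2.8 μM, adrenaline 0.6 μM. Born absorbance aggregometry; n = 5.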

Rattus norvegicus [17] = test: Antihypertensive activity in spontaneously hypertensive rats (SHR) measured by percentage fall in cardiac rhythm (CR) at 25 mg/kg administered intraperitoneally at 1 h;No significance; type: functional, organism-based; parameters: dose 25 mg/kg; settings: Heart; procedure, shortened: as §2
Rattus norvegicus [18] = test: Antihypertensive activity in spontaneously hypertensive rats (SHR) measured by percentage fall in cardiac rhythm (CR) at 25 mg/kg administered perorally at 5 h; No significance; type: functional, organism-based; parameters: dose 25 mg/kg; settings: Heart; procedure, shortened: as §1
Homo sapiens [19] = organism: Homo sapiens; test: In vitro inhibition of platelet aggregation induced by AA (PRP incubated for 60 minutes at 37 degree C) at 10e-5 M;No significance; type: functional; procedure, shortened: as §4
Rattus norvegicus [20] = test: Antihypertensive activity in spontaneously hypertensive rats (SHR) measured by percentage fall in cardiac rhythm (CR) at 5 mg/kg administered intraperitoneally at 1 h;No significance; type: functional, organism-based; parameters: dose 5 mg/kg; settings: Heart; procedure, shortened: as §1

CCOc1ccc2[nH]c3c(NN)nncc3c2c1
inactive: Decrease in CR (Rattus norvegicus [1]) No significant values | Decrease in AP (Rattus norvegicus [2]) No significant values | Decrease in blood pressure (Rattus norvegicus [3]) No significant values | Decrease in blood pressure (Rattus norvegicus [4]) No significant values | Decrease in blood pressure (Rattus norvegicus [5]) No significant values | Decrease in AP (Rattus norvegicus [6]) No significant values | Decrease in blood pressure (Rattus norvegicus [7]) No significant values | Decrease in AP (Rattus norvegicus [8]) No significant values | Decrease in AP (Rattus norvegicus [9]) No significant values | Decrease in CR (Rattus norvegicus [10]) No significant values | Decrease in CR (Rattus norvegicus [11]) No significant values | Decrease in AP (Rattus norvegicus [12]) No significant values | Decrease in AP (Rattus norvegicus [13]) No significant values | Decrease in AP (Rattus norvegicus [14]) No significant values | Decrease in AP (Rattus norvegicus [15]) No significant values | inhibition (Homo sapiens [16]) No significant values | Decrease in CR (Rattus norvegicus [17]) No significant values | Decrease in CR (Rattus norvegicus [18]) No significant values | inhibition (Homo sapiens [19]) No significant values | Decrease in CR (Rattus norvegicus [20]) No significant values
